The text below walks through data of paper PMC11500341 (Scientific Reports, 2024).

One test deals with MCF-7 cells. The test can be described thus: Cell migration. It counts as cell-based. Particulars: after 48 h and 72 h. In short, it runs like this:
(§1)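 Cells were seeded at 0.2 × 10^6 per 35 mm dish in DMEM with 10% FBS and left to adhere overnight at 37 °C in 5% CO2. Monolayers were scratched with a sterile pipette tip and imaged at time zero. They were then treated: control, 0.05% DMSO vehicle, three test compound levels, doxorubicin, and doxorubicin plus the top level. The scratched area was re-imaged at 24, 48 and 72 h.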

A further test deals with MDA-MB-231 cells. The test can be described thus: Cell migration. Particulars: after 48 h and 72 h. It counts as cell-based. An outline of the steps:
as §1

For test [1], the system named is Caspase 3/7 in MCF-7 cells. Nature of the test: Caspase glow 3/7 assay, MCF-7. It counts as cell-based. Particulars: P3 300 μm / Dox 0.2 μm / Dox + P3 0.2 μm + 300 μm, p ≤ 0.0001.
The test system of test [2] is Caspase 3/7 in MDA-MB-231 cells. The test can be described thus: Caspase glow 3/7 assay, MDA-MB-231. It counts as cell-based. Particulars: P3 300 μm / Dox 0.2 μm / Dox + P3 0.2 μm + 300 μm, p ≤ 0.0001. In short, it runs like this:
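MDA-MB-231 cells were seeded at 5 × 10^3 per well and adhered overnight. They were exposed to the test compound (P1 75, P2 150, P3 300), Dox 0.2 or Dox + P3 for 24, 48 or 72 h. Caspase-Glo 3/7 reagent (substrate/luciferase) was added, followed by 30–60 min at 25 °C. Luminescence was then read.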

A further test relates to Rac1. Nature of the test: Western blot, Rac1 expression. Particulars: P3 300 μm / Dox 0.2 μm / Dox + P3 0.2 μm + 300 μm, vs CT. It counts as cell-based, human. In short, it runs like this:
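MCF-7 cells (DMEM, 10% FBS) were treated per group for 48 and 72 h. Lysate protein was measured by BCA, and 30 µg was run on 10% SDS-PAGE and transferred to PVDF. Blots were blocked in 5% milk/TBS-T for 2 h. Rabbit anti-Rac1 (1:250) and GAPDH (1:500) antibodies were applied overnight at 4 °C, then 2 h at room temperature. HRP secondary (1:4000) and ECL detection followed, with band densitometry.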
On the technique in general: In western blotting, separated proteins are transferred to a membrane and probed.

The next test concerns VEGF. The test can be described thus: Western blot, VEGF expression. Particulars: MCF-7 and MDA-MB-231; after treatments. Format: cell-based, human. An outline of the steps:
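MCF-7 and MDA-MB-231 lysates were taken 48 h and 72 h after the treatment groups. Protein was quantified by BCA and 30 µg run on 10% SDS-PAGE, then transferred to PVDF. Membranes were blocked 2 h in 5% milk in TBS-T. Mouse anti-human VEGF (1:300, in 5% BSA TBS-T) was applied overnight at 4 °C, then 2 h at room temperature. Detection used HRP goat anti-mouse (1:4000) and ECL, with band densitometry.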

A further test deals with breast-cancer cells. Particulars: cited from earlier work.
The next test has as its system Rac1 and Tiam1 complex. Particulars: cited from earlier work.

Turning to `COc1cccc2c1C(=O)c1c(O)c3c(c(O)c1C2=O)C[C@@](O)(C(=O)CO)C[C@@H]3O[C@H]1C[C@H](N)[C@H](O)[C@H](C)O1` [Dox, Doxorubicin, reference compound], the “rate of cell proliferation and migration (ranking)” value in the test with MCF-7 cells is “slowest in Dox + P3 followed by Dox, P3, P2 and P1”; in the test on MDA-MB-231 cells it was “slowest in Dox + P3 followed by Dox, P3, P2 and P1”. The “fold change in RLU with respect to control (caspase 3/7)” value in test [1] (MCF-7, 48 h) came to 1.64; in test [1] (MCF-7, 72 h) it was 0.79; in test [2] (MDA-MB-231, 48 h), 0.84; in test [2] (MDA-MB-231, 72 h), 1.02. Moreover, the “% change of protein expression” value in the test on Rac1 (MCF-7, 48 h) turned out to be 13.13%; in the test on Rac1 (MCF-7, 72 h), 43.31%; in the test with Rac1 (MDA-MB-231, 48 h) it was 32.57%; in the test on Rac1 (MDA-MB-231, 72 h), 31.39%. The “VEGF expression (in words)” value in the test on VEGF is “downregulated after treatments with peptide and Dox”.

Turning to `CCN(CC)CCCC(C)Nc1nc(C)cc(Nc2ccc3nc(C)cc(N)c3c2)n1` (stereo not shown) [NSC23766], in the test on breast-cancer cells, the “cell cycle arrest and apoptosis” value is “induce G1 cell cycle arrest and apoptosis”. The “inhibition of Rac1-Tiam1 interaction” value in the test with Rac1 and Tiam1 complex is “inhibits the interactions between Rac1 and Tiam1 complex”.
